Measured values from the array DNA melting data of Ke et al. (doi:10.1101/2024.01.08.574731).

Key:
[1] = folding enthalpy; higher = less favourable; fluorescence melt of hairpins on a sequencing array, two-state fit; conditions: sodium 0.088 M
How it was run: (§1)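 Cy3 signals were normalised both to pre-quench Cy3 and to control constructs. They came from library hairpins carrying annealed Cy3 and quencher oligos on a sequenced MiSeq flow cell, imaged in 50 mM Na-HEPES pH 8.0, 25 mM NaCl, in 2.5 °C steps up to 60 °C. Bootstrapped two-state fits gave melting temperature and folding enthalpy, and four replicates were combined by inverse variance. Fitted temperatures were then raised by 9.35 °C to match UV melts.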

[2] = melting temperature; fluorescence melt of hairpins on a sequencing array, two-state fit, raised by 9.35 °C to match UV melts; conditions: sodium 0.088 M
How it was run: as §1

Row | Sequence | folding enthalpy [1] | Tm [2]
1 | GTGAGCCGAAAGGCCAC (((.(((....)))))) | -18.7 kcal/mol | 64.7 °C
2 | GCCGAGCGAAAGCGCAGC ((.(.((....)).).)) | -14.4 kcal/mol | 49.4 °C
3 | GCCCAGCGAAAGCAGTGC ((.(.((....)).).)) | -13.3 kcal/mol | 34.7 °C
4 | GATCCAGTGATGGATC ((((((....)))))) | -35.2 kcal/mol | 56.6 °C
5 | GGTCACGAAAGTGATACC ((((((....)))..))) | -11.7 kcal/mol | 44.7 °C
6 | GACGTGGGAAACCGCGTC ((((.((....)).)))) | -43.8 kcal/mol | 61.5 °C
7 | GTGTGTGGAAACATACAC ((((.((....)).)))) | -39.6 kcal/mol | 48.6 °C
8 | GCCCCGCGAAAGCGCGGC (((.(((....))).))) | -17.4 kcal/mol | 64.4 °C
9 | GATCGTCCTACGATC ((((((...)))))) | -38.6 kcal/mol | 56.5 °C
10 | CGTTGGCGGAAACGCACG (((..(((....)))))) | -14.6 kcal/mol | 41.1 °C
11 | GTACGTGGAAACACGCAC ((.((((....)))).)) | -17.2 kcal/mol | 47.3 °C
12 | GTGCTGGGAAACTGGCAC ((((..(....)..)))) | -26.2 kcal/mol | 49.7 °C
13 | GTCGTCGAAAGACTGGAC ((((((....)))..))) | -20.7 kcal/mol | 39.2 °C
14 | GAAGCGGGAAACCGCTCC (.(((((....))))).) | -10.3 kcal/mol | 42.5 °C
15 | GGTGAAGCGAAAGCTACC (((..(((....)))))) | -17.1 kcal/mol | 40.5 °C
16 | GTACCTCGAAAGAGCTAC (((.(((....))).))) | -11.1 kcal/mol | 30.2 °C
17 | GGTTGGAAACAACC (((((....))))) | -29.6 kcal/mol | 54.9 °C
18 | GTTATACGAAAGTAAAAC (((.(((....))).))) | -20.2 kcal/mol | 32.2 °C
19 | GCAATCGAAAGATATTGC ((((((....)))..))) | -18.7 kcal/mol | 35.5 °C
20 | GAACGAGGAAACTCATTC (((.(((....))).))) | -15.5 kcal/mol | 24.8 °C
21 | GGTGTCACGAAAGTGACC (((..(((....)))))) | -10.2 kcal/mol | 50 °C
22 | GATCAGGACCTGATC ((((((...)))))) | -40.4 kcal/mol | 49.6 °C
23 | GGCATCCGAAAGGAGCC (((.(((....)))))) | -42.6 kcal/mol | 55.6 °C

Row | Sequence | folding enthalpy [1] | Tm [2]
24 | GTATGGGGAAACCTATAC ((((.((....)).)))) | -30.3 kcal/mol | 38.4 °C
25 | GTTTTGGGAAACTAAAAC (((((.(....).))))) | -24.3 kcal/mol | 36.6 °C
26 | GCGATCCATCGC ((((....)))) | -27.3 kcal/mol | 57.2 °C
27 | GTTAGGCGAAAGCCCAAC (((.(((....))).))) | -13.8 kcal/mol | 37.2 °C
28 | GTGGACGAAAGTCGACAC ((((((....)))..))) | -21.8 kcal/mol | 47.5 °C
29 | GATCGCTTGAGCGATC ((((((....)))))) | -27.6 kcal/mol | 67.6 °C
30 | GATTAGGGAAACCTAATC (((((((....))))))) | -45.1 kcal/mol | 50.3 °C
31 | GAAACAGGAAACTGCTTC (((.(((....))).))) | -21.9 kcal/mol | 31.6 °C
32 | GCCCTCCCGAAAGGGGGC (((..(((....)))))) | -16.1 kcal/mol | 58 °C
33 | GATCGGGCTGCCGATC ((((((....)))))) | -46.5 kcal/mol | 57.1 °C
34 | GATTTTACGAAAGTAATC (((..(((....)))))) | -13.6 kcal/mol | 26.3 °C
35 | GATCCGCAGTCGGATC ((((((....)))))) | -35 kcal/mol | 55.9 °C
36 | GTTGGCGGAAACGCTGAC ((..(((....)))..)) | -16.8 kcal/mol | 45 °C
37 | GGAACCGAAAGGTCATCC ((((((....)))..))) | -10.8 kcal/mol | 28.6 °C
38 | GCGCTGCGAAAGCCGGGC ((.(.((....)).).)) | -20.5 kcal/mol | 50.9 °C
39 | GATCCCTCGGGGGATC ((((((....)))))) | -37.4 kcal/mol | 61.2 °C
40 | GCTTGGCGAAAGCCATGC ((.((((....)))).)) | -27.2 kcal/mol | 65.4 °C
41 | GTACACGAAAGTGTATAC ((((((....)))..))) | -12.1 kcal/mol | 43.6 °C
42 | GTTCGTCGAAAGACTAAC (((.(((....))).))) | -22.2 kcal/mol | 41.3 °C
43 | GTCCGACCGAAAGGTGAC (((..(((....)))))) | -16.6 kcal/mol | 36.6 °C
44 | GATCACCTGCGTGATC ((((((....)))))) | -48.3 kcal/mol | 54.9 °C
45 | GCGGATCCGAAAGGACGC (((..(((....)))))) | -25.6 kcal/mol | 53.3 °C
46 | GCGGCGCGAAAGCGAAGC ((..(((....)))..)) | -29 kcal/mol | 68.1 °C

Row | Sequence | folding enthalpy [1] | Tm [2]
47 | GCAGCGGGAAACTGCTGC (((((.(....).))))) | -43.1 kcal/mol | 66 °C
48 | GAAAACGAAAGTTTGTTC ((((((....)))..))) | -13.5 kcal/mol | 28.4 °C
49 | CGCGGATAACTCCGCG ((((((....)))))) | -38 kcal/mol | 62.2 °C
50 | GCCCATCGAAAGATAGGC (((.(((....))).))) | -30.5 kcal/mol | 47.2 °C
51 | GATCGTCACCACGATC ((((((....)))))) | -40.9 kcal/mol | 54 °C
52 | GAATCAGGAAACTGACTC ((.((((....)))).)) | -17.3 kcal/mol | 28.7 °C
53 | GATCGTTGCTACGATC ((((((....)))))) | -35.9 kcal/mol | 56.3 °C
54 | GATCGAATGATCGATC ((((((....)))))) | -19.6 kcal/mol | 51.7 °C
55 | GATCTTCCCTAAGATC ((((((....)))))) | -31.1 kcal/mol | 43.3 °C
56 | GGGCGTGCGAAAGCACCC (((..(((....)))))) | -13 kcal/mol | 54.4 °C
57 | GGCTGCGAAAGCAATGCC ((((((....)))..))) | -22 kcal/mol | 55 °C
58 | GTTAACGGAAACGTTAGC (.(((((....))))).) | -21.3 kcal/mol | 42.9 °C
59 | GGTCGCGAAAGCGCTACC ((((((....)))..))) | -13 kcal/mol | 36.7 °C
60 | GATCTAACGTAGATC ((((((...)))))) | -24.5 kcal/mol | 36.1 °C
61 | GAGGTTGGAAACGACTTC ((.((.(....).)).)) | -24.9 kcal/mol | 35.2 °C
62 | GATCACGGAGGTGATC ((((((....)))))) | -37.9 kcal/mol | 64.3 °C
63 | GCGCGGCGAAAGCAGAGC ((.(.((....)).).)) | -25.1 kcal/mol | 63.8 °C
64 | GTAGTCGAAAGACGGTAC ((((((....)))..))) | -11.8 kcal/mol | 39.2 °C
65 | GAGACGGGAAACTGTCTC (((((.(....).))))) | -41.1 kcal/mol | 51.5 °C
66 | CGGTTCGGAAACGATCCG (((.(((....))).))) | -36 kcal/mol | 51 °C
67 | GTCTCCGAAAGGATAGAC ((((((....)))..))) | -23.8 kcal/mol | 41 °C
68 | GCGAATCGAAAGATGCGC (((.(((....))).))) | -42.4 kcal/mol | 60.6 °C
69 | GCCCAGCGAAAGCTGGC (((.(((....)))))) | -9.03 kcal/mol | 61 °C

Row | Sequence | folding enthalpy [1] | Tm [2]
70 | GATCGTCCATACGATC ((((((....)))))) | -41.8 kcal/mol | 54.8 °C
71 | GAACCTGGAAACAGGCTC ((.((((....)))).)) | -18.9 kcal/mol | 40 °C
72 | GTAGCCGAAAGGCACTAC ((((((....)))..))) | -12.5 kcal/mol | 48.5 °C
73 | GCTGGGCGAAAGCGAAGC (((..((....))..))) | -20 kcal/mol | 47.5 °C
74 | CGAGTTCGGAAACGATCG (((..(((....)))))) | -10.2 kcal/mol | 30.8 °C
75 | GCGAACGTCGC ((((...)))) | -18.8 kcal/mol | 45.8 °C
76 | GTGGGACGAAAGTCGCAC (((.(((....))).))) | -38.6 kcal/mol | 66.3 °C
77 | GGACCCCGAAAGGGTTCC (((.(((....))).))) | -23.2 kcal/mol | 52.5 °C
78 | GTATTCCGAAAGGATAC (((.(((....)))))) | -19.7 kcal/mol | 38.9 °C
79 | GGTTTGGAAACAAACC ((((((....)))))) | -41.6 kcal/mol | 56.5 °C
80 | GTTTTGGGAAACCAAAGC (.(((((....))))).) | -29.8 kcal/mol | 41 °C
81 | GCGGGGCGAAAGCTCAGC ((.(.((....)).).)) | -23.7 kcal/mol | 60.1 °C
82 | GGTTGCGCGAAAGCGACC (((..(((....)))))) | -18 kcal/mol | 42.8 °C
83 | GGGAAGGGAAACCTTCTC (.(((((....))))).) | -23.8 kcal/mol | 46.6 °C
84 | GTGTTCCCGAAAGGGCAC (((..(((....)))))) | -22.4 kcal/mol | 46.1 °C
85 | GATCATTTCAATGATC ((((((....)))))) | -42.2 kcal/mol | 52.3 °C
86 | GATCTCGACCGAGATC ((((((....)))))) | -51.9 kcal/mol | 56.1 °C
87 | GAGTCACGAAAGTGCTC (((.(((....)))))) | -23.8 kcal/mol | 48.6 °C
88 | GCTGTAGGAAACTGCAGC ((((.((....)).)))) | -43.3 kcal/mol | 52.6 °C
89 | GATCAACAGTTTGATC ((((((....)))))) | -31.2 kcal/mol | 41.3 °C
90 | GATCCTCGGTAGGATC ((((((....)))))) | -26.9 kcal/mol | 50.9 °C
91 | CGGAATCGGAAACGACCG (((..(((....)))))) | -16.6 kcal/mol | 35.3 °C
92 | GATCCGGTTCGGATC ((((((...)))))) | -31.5 kcal/mol | 63.6 °C
